Results as given in ChEMBL document CHEMBL1158800, “Antineoplastic agents. 545. Isolation and structure of turbostatins 1-4 from the Asian marine mollusk Turbo stenogyrus” (2005).
Converted amounts (≈) assume the structure as drawn.

Legend:
Type in all cases: functional
MCF7 = experiment: Growth inhibition of human MCF7 cells after 48 hrs by particle counting method; conditions: MCF7, 48 h
[1] = Growth inhibition of human MXPC3 cells after 48 hrs by particle counting method; conditions: MXPC3, 48 h
DU-145 = experiment: Growth inhibition of human DU145 cells after 48 hrs by particle counting method; conditions: DU-145, 48 h
P388 [2] = experiment: Growth inhibition of mouse P388 cells after 48 hrs by particle counting method; conditions: P388, 48 h
In short: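 Murine P388 lymphocytic leukemia cells in 10% horse serum/Fisher medium, preincubated 24 hrs. Serial dilutions of the compounds were added and cells grown 48 hrs. Cell numbers were counted with a Z1 Coulter particle counter, and the ED50 for growth inhibition was calculated.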

SF-268 = experiment: Growth inhibition of human SF268 cells after 48 hrs by particle counting method; conditions: SF-268, 48 h
NCI-H460 = experiment: Growth inhibition of human NCI-H460 cells after 48 hrs by particle counting method; conditions: NCI-H460, 48 h
KM-20L2 = experiment: Growth inhibition of human KM20L2 cells after 48 hrs by particle counting method; conditions: KM-20L2, 48 h
P388 [3] = experiment: In vivo antitumor activity against mouse P388 cells at 4 to 800 mg/ kg; conditions: dose mg/ kg 4-800

| SMILES | GI50 (MCF7) [µg/mL] | GI50 [1] [µg/mL] | GI50 (DU-145) [µg/mL] | GI50 (P388 [2]) [µg/mL] | GI50 (SF-268) [µg/mL] | GI50 (NCI-H460) [µg/mL] | GI50 (KM-20L2) [µg/mL] | T/C (P388 [3]) |
| --- | --- | --- | --- | --- | --- | --- | --- | --- |
| CCCCCCCCCCC/C=C/[C@@H](O)[C@H](CO[C@@H]1O[C@H](CO)[C@@H](O)[C@H](O)[C@H]1O)NC(=O)CCCCCCCCCCCCCCCCC [TURBOSTATIN 2] | 0.39 (≈ 0.557 µM) | 1 (≈ 1.43 µM) | 1.7 (≈ 2.43 µM) | 0.15 (≈ 0.214 µM) | 1.9 (≈ 2.71 µM) | 0.53 (≈ 0.757 µM) | 0.35 (≈ 0.5 µM) |  |
| CCCCCCCCCCC/C=C/[C@@H](O)[C@H](CO[C@@H]1O[C@H](CO)[C@H](O)[C@H](O)[C@H]1O)NC(=O)CCCCCCCCCCCCCCC [TURBOSTATIN 3] | 0.48 (≈ 0.714 µM) | 1.6 (≈ 2.38 µM) | 2.6 (≈ 3.87 µM) | 0.25 (≈ 0.372 µM) | 1.9 (≈ 2.83 µM) | 0.55 (≈ 0.818 µM) | 0.48 (≈ 0.714 µM) |  |
| CCCCCCCCCCC/C=C/[C@@H](O)[C@H](CO[C@@H]1O[C@H](CO)[C@H](O)[C@H](O)[C@H]1O)NC(=O)CCCCCCCCCCCCCCCCC [TURBOSTATIN 4] | 0.44 (≈ 0.629 µM) | 0.93 (≈ 1.33 µM) | 2.6 (≈ 3.71 µM) | 0.29 (≈ 0.414 µM) | 1.5 (≈ 2.14 µM) | 0.49 (≈ 0.7 µM) | 0.41 (≈ 0.586 µM) |  |
| NCCS(=O)(=O)O [TAURINE] |  |  |  |  |  |  |  | 123 |
| CCCCCCCCCCC/C=C/[C@@H](O)[C@H](CO[C@@H]1O[C@H](CO)[C@@H](O)[C@H](O)[C@H]1O)NC(=O)CCCCCCCCCCCCCCC [TURBOSTATIN 1] | 0.44 (≈ 0.655 µM) | 0.71 (≈ 1.06 µM) | 1.6 (≈ 2.38 µM) | 0.27 (≈ 0.402 µM) | 0.98 (≈ 1.46 µM) | 0.34 (≈ 0.506 µM) | 0.35 (≈ 0.521 µM) |  |
